Calls of active or inactive are those of the source. The calls are words filed in the database; no cut-off is given here.
Columns and labels:
[1] = test system: MCF7; assay: Antiproliferative activity against human MCF7 cells after 24 hrs by MTT assay; format: functional, cell-based; details: MCF7, 24 h
Method in brief: (§1)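 Cells from ATCC, subcultured by an earlier reported method, then exposed to 5-fold serial dilutions in triplicate for 24 h. Cells were washed with PBS, given MTT for 2 h, then dissolved in DMSO. Absorbance read at 570 nm.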

[2] = molecular target: T1, Estrogen receptor (Homo sapiens, UniProt P03372); assay: Inhibition of estrogen receptor-alpha (unknown origin) by ELISA
T1 sequence (P03372 whole entry): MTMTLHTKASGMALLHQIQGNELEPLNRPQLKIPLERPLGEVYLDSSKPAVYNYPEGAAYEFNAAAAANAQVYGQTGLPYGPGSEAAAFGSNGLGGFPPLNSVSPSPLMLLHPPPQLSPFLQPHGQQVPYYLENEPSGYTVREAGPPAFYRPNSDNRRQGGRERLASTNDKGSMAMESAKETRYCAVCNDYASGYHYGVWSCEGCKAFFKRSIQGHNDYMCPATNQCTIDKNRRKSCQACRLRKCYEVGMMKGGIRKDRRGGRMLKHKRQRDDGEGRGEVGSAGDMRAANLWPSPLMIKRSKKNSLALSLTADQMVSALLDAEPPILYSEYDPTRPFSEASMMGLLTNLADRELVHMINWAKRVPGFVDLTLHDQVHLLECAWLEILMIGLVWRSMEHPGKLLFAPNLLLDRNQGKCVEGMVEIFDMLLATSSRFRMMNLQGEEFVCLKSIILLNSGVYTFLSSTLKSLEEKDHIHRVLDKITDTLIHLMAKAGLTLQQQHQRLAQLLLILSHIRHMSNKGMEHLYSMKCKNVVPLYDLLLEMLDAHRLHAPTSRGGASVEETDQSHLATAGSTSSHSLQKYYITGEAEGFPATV

[3] = test system: T47D; assay: Antiproliferative activity against human T47D cells after 24 hrs by MTT assay; format: functional, cell-based; method in brief: as §1
[4] = Acute toxicity in Swiss albino mouse assessed induction of behavioural changes at 10 mg/mouse, ip dosed once weekly; format: organism-based; details: in vivo
Method in brief: (§2)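 Normal female-strain-unspecified mice got a single i.p. dose of 10 mg/mouse. They were watched for 7 days for short-term acute toxic signs, behavioural changes and mortality.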

[5] = test system: Ehrlich; assay: Antitumor activity against mouse EAC cells implanted in Swiss albino mouse assessed as induction of necrosis at 5 mg/mouse, ip dosed once weekly starting 5 days after inoculation by hematoxylin and eosin staining-based assay; format: functional, organism-based
Method in brief: (§3)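 EAC solid tumors in female Swiss albino mice, with weekly i.p. treatment in 10% Tween 80 against vehicle and fulvestrant controls. Tumors were collected on day 15, formalin-fixed, paraffin-embedded and stained with H&E. Necrotic index scored in 10 random fields per section per animal. n=10, one-way ANOVA with Tukey-Kramer.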

[6] = test system: Ehrlich; assay: Antitumor activity against mouse EAC cells implanted in Swiss albino mouse assessed as reduction in tumor size at 5 to 10 mg/mouse, ip dosed once weekly starting 5 days after inoculation and measured 9 and 12 days of treatment relative to fulvestrant; format: functional, organism-based
Method in brief: (§4)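 Female Swiss albino mice received EAC cells from donor ascitic fluid (~12.5 × 10^6/mL in sterile saline, 0.2 mL) i.m. into the left thigh. Treatment began at a palpable mass of ~100 mm3, given i.p. once weekly in 10% Tween 80 against vehicle and fulvestrant 5 mg/mouse controls. Caliper tumor volume = L × H² × 0.52. Mean ± SD, n=10, one-way ANOVA with Tukey-Kramer.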

[7] = test system: Mus musculus; assay: Decrease in ER-alpha protein expression in tumors of Swiss albino mouse mouse implanted with mouse EAC cells at 10 mg/mouse, ip dosed once weekly starting 5 days after inoculation by immunohistochemical analysis relative to control; format: functional; design: scale not given: the % may be the effect or the level left
Method in brief: (§5)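 Tumors from the EAC mouse model after 15 days of treatment were stained by avidin-biotin immunoperoxidase using an anti-ER-α monoclonal antibody (1:100 in PBS), detected with DAB and counterstained with Mayer's hematoxylin. A section without primary antibody served as negative control. Percentage of positive cells estimated in 10 random fields per section per animal. Mean ± SD, n=10.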

[8] = test system: Mus musculus; assay: Decrease in ER-alpha protein expression in tumors of Swiss albino mouse mouse implanted with mouse EAC cells at 10 mg/mouse, ip dosed once weekly starting 5 days after inoculation by immunohistochemical analysis relative to fulvestrant; format: functional; design: scale not given: the % may be the effect or the level left; method in brief: as §5
[9] = test system: Mus musculus; assay: Decrease in ER-alpha protein expression in tumors of Swiss albino mouse mouse implanted with mouse EAC cells at 5 mg/mouse, ip dosed once weekly starting 5 days after inoculation by immunohistochemical analysis relative to control; format: functional; design: scale not given: the % may be the effect or the level left; method in brief: as §5
[10] = test system: Ehrlich; assay: Antitumor activity against mouse EAC cells implanted in Swiss albino mouse assessed as focal necrotic areas in deeper parts of tumor mass at 10 mg/mouse, ip dosed once weekly starting 5 days after inoculation by hematoxylin and eosin staining-based assay; format: functional, organism-based; method in brief: as §3
[11] = test system: Ehrlich; assay: Antitumor activity against mouse EAC cells implanted in Swiss albino mouse assessed as reduction in tumor volume at 10 mg/mouse, ip starting 5 days after inoculation dosed once weekly and measured on 15 days of treatment relative to fulvestrant; format: functional, organism-based; method in brief: as §4
[12] = Acute toxicity in Swiss albino mouse assessed induction of toxic signs at 10 mg/mouse, ip dosed once weekly; format: organism-based; details: in vivo; method in brief: as §2
[13] = test system: Ehrlich; assay: Antitumor activity against mouse EAC cells implanted in Swiss albino mouse assessed as viable cell area in deeper parts of tumor mass at 10 mg/mouse, ip dosed once weekly starting 5 days after inoculation by hematoxylin and eosin staining-based assay; format: functional, organism-based; method in brief: as §3
[14] = test system: Mus musculus; assay: Decrease in ER-alpha protein expression in tumors of Swiss albino mouse mouse implanted with mouse EAC cells at 5 mg/mouse, ip dosed once weekly starting 5 days after inoculation by immunohistochemical analysis relative to fulvestrant; format: functional; design: scale not given: the % may be the effect or the level left; method in brief: as §5
[15] = Acute toxicity in Swiss albino mouse implanted with mouse EAC cells assessed effect on body weight at 5 to 10 mg/mouse, ip dosed once weekly starting 5 days after inoculation and measured up to 20 days after inoculation; format: organism-based; details: in vivo
Method in brief: (§6)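 Female Swiss albino mice were given EAC cells from donor ascitic fluid, diluted in sterile saline to ~12.5 × 10^6/mL, 0.2 mL i.m. into the left thigh. Once-weekly i.p. dosing in 10% Tween 80 began at a palpable ~100 mm3 mass; controls got vehicle. Tumour volume (caliper, L × H² × 0.52) and body weight were taken over 15 days; n=10, mean ± SD, ANOVA/Tukey-Kramer.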

[16] = Acute toxicity in Swiss albino mouse assessed induction of mortality at 10 mg/mouse, ip dosed once weekly; format: organism-based; details: in vivo; method in brief: as §2
[17] = test system: Ehrlich; assay: Antitumor activity against mouse EAC cells implanted in Swiss albino mouse assessed as reduction in tumor size at 5 mg/mouse, ip dosed once weekly starting 5 days after inoculation; format: functional, organism-based; method in brief: as §6
[18] = test system: Ehrlich; assay: Antitumor activity against mouse EAC cells implanted in Swiss albino mouse assessed as reduction in tumor volume at 5 mg/mouse, ip dosed once weekly starting 5 days after inoculation and measured on 15 days of treatment relative to fulvestrant; format: functional, organism-based; method in brief: as §4
[19] = test system: Ehrlich; assay: Antitumor activity against mouse EAC cells implanted in Swiss albino mouse assessed as reduction in viable tumor cell area in outer zone of tumor mass at 10 mg/mouse, ip dosed once weekly starting 5 days after inoculation by hematoxylin and eosin staining-based assay; format: functional, organism-based; method in brief: as §3
[20] = test system: Ehrlich; assay: Antitumor activity against mouse EAC cells implanted in Swiss albino mouse assessed as increase in necrotic areas in outer zone of tumor mass at 10 mg/mouse, ip dosed once weekly starting 5 days after inoculation by hematoxylin and eosin staining-based assay; format: functional, organism-based; method in brief: as §3
[21] = test system: Ehrlich; assay: Antitumor activity against mouse EAC cells implanted in Swiss albino mouse assessed as induction of tumor degeneration in outer zone of tumor mass at 10 mg/mouse, ip dosed once weekly starting 5 days after inoculation by hematoxylin and eosin staining-based assay; format: functional, organism-based; method in brief: as §3

SMILES: COc1ccc(S(=O)(=O)Nc2ccc3cc[nH]c3c2)cc1
- IC50 [1]: 57.2 µM
- IC50 [2]: 0.00753 µM
- IC50 [3]: 45 µM

SMILES: CC/C(=C(\c1ccccc1)c1ccc(OCCN(C)C)cc1)c1ccccc1 [TAMOXIFEN]
- IC50 [1]: 42.4 µM
- IC50 [3]: 34.4 µM

SMILES: N#Cc1ccc(C(=O)Nc2ccc3cc[nH]c3c2)cc1
- IC50 [1]: 33.6 µM
- IC50 [2]: 0.0024 µM
- IC50 [3]: 35.8 µM

SMILES: O=C(Nc1ccc2cc[nH]c2c1)c1ccc(C(F)(F)F)cc1
- IC50 [1]: 63.4 µM
- IC50 [2]: 0.00815 µM
- IC50 [3]: 51.3 µM

SMILES: O=C(Nc1ccc2cc[nH]c2c1)c1ccc(Br)cc1
- IC50 [1]: 38.1 µM
- IC50 [2]: 0.00471 µM
- IC50 [3]: 63.7 µM

SMILES: O=S(=O)(Nc1ccc2cc[nH]c2c1)c1ccc(Br)cc1
- IC50 [1]: 37.8 µM
- IC50 [2]: 0.0227 µM
- IC50 [3]: 40.1 µM

SMILES: O=S(=O)(Nc1ccc2cc[nH]c2c1)c1ccc(F)cc1
- Activity [4]: Non-Toxic
- IC50 [1]: 30.9 µM
- IC50 [2]: 0.00331 µM
- Activity [5]: inactive
- Activity [6]: Active
- Activity [7]: 37.65%
- Activity [8]: 25.35%
- Activity [9]: 58.24%
- Activity [10]: Active
- Activity [11]: Active
- Activity [12]: Non-Toxic
- Activity [13]: Active
- Activity [14]: 50%
- Activity [15]: Non-Toxic
- Activity [16]: Non-Toxic
- IC50 [3]: 33 µM

SMILES: O=C(Nc1ccc2cc[nH]c2c1)c1ccc(F)cc1
- IC50 [1]: 45.9 µM
- IC50 [2]: 0.0695 µM
- IC50 [3]: 35.1 µM

SMILES: C[C@]12CC[C@@H]3c4ccc(O)cc4C[C@@H](CCCCCCCCC[S+]([O-])CCCC(F)(F)C(F)(F)F)[C@H]3[C@@H]1CC[C@@H]2O (some centres undefined)
- Activity [17]: Active

SMILES: Cc1ccc(S(=O)(=O)Nc2ccc3cc[nH]c3c2)cc1
- IC50 [1]: 37.2 µM
- IC50 [2]: 0.205 µM
- IC50 [3]: 57.1 µM

SMILES: O=S(=O)(Nc1ccc2cc[nH]c2c1)c1ccc(Cl)cc1
- IC50 [1]: 54 µM
- IC50 [2]: 0.0444 µM
- IC50 [3]: 46.2 µM

SMILES: O=C(Nc1ccc2cc[nH]c2c1)c1cccc(C(F)(F)F)c1
- Activity [4]: Non-Toxic
- IC50 [1]: 30.6 µM
- IC50 [2]: 0.00176 µM
- Activity [6]: Active
- Activity [7]: 35.3%
- Activity [8]: 22.54%
- Activity [18]: Active
- Activity [9]: 64.71%
- Activity [19]: Active
- Activity [12]: Non-Toxic
- Activity [20]: Active
- Activity [14]: 57.75%
- Activity [15]: Non-Toxic
- Activity [16]: Non-Toxic
- Activity [21]: Active
- IC50 [3]: 28.2 µM
